The text below walks through data of PMC5856940 (Saudi Pharmaceutical Journal : SPJ, 2018).

By IC50 is commonly meant the concentration at which inhibition is half-maximal. Read a low IC50 as inhibition by little substance. What is called mortality is the percentage killed. Low values mean a weak lethal effect, high ones a strong lethal effect.

In data set [1] the test system is HEK293T cells. Briefly: Cytotoxicity screening of AHAMCs, trypan blue exclusion assay. The conditions noted are these: 25 mM, 24 h. It counts as cell-based, Human. Put shortly: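 HEK293T cells were grown in DMEM with 10% FBS, 1mM pyruvate and antibiotics/antifungal at 37 °C and 5% CO2. Cells were seeded at 1 × 10^6 per well, grown 24 h, then given fresh medium. Test compound (100 mM DMSO stock, diluted in DMSO then dH2O) was added at 25 mM for 24 h. Cells were trypsinised (0.5%) and live/dead cells counted by trypan blue on a Bürker hemocytometer under bright field.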

In data set [2] the test system is HEK293T cells. Description: Dose-dependent response. The format is cell-based, Human. To be noted: 24 h; for cytotoxicity at higher concentrations: 50 and 100 mM; for IC50: cell death, trypan blue, 6.25-100 mM. A digest of the protocol: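 HEK293T cells were seeded at 1 × 10^6 per well and grown 24 h. Medium was replaced with medium holding test compound at 6.25, 12.5, 25, 50 or 100 mM for 24 h. Read-out was trypan blue exclusion, with % cell death = dead/total cells × 100. IC50 was taken from a fitted concentration–effect curve. Three technical and biological repeats were done.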

The subject of data set [3] is HEK293T cells. Description: Differentiation of apoptosis and necrosis by PI staining. It counts as cell-based, Human. To be noted: for cell death compared to the other compounds: IC50, 24 and 48 h. A digest of the protocol: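 HEK293T cells (1 × 10^6 per well) were grown 24 h, then resuspended in medium with test compound at one fixed concentration for 24 or 48 h. Cells were washed three times in DPBS, trypsinised, washed again, and stained 5 min with 1 mg/mL PI in 2× SSC. Nuclei were imaged by confocal microscopy (ex 535, em 617 nm) and scored as apoptotic or necrotic. About 100 cells were counted per sample, with three technical and biological repeats.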

Data set [4] relates to HEK293T cells. Briefly: Externalized phosphatidylserine, Annexin-V staining. It counts as cell-based, Human. Put shortly:
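HEK293T cells were exposed to test compound for 24 or 48 h, trypsinised, washed three times in DPBS and resuspended in annexin-binding buffer. Alexa Fluor 350 Annexin-V conjugate was added for 15 min at 37 °C, and cells were washed in binding buffer. Imaging was by confocal microscopy (ex 346, em 442 nm). About 100 cells were analysed per sample, with three technical and biological repeats.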

A further data set relates to 1321N1 cells. Description: Cytotoxicity in glioma cells, trypan blue assay. To be noted: 1321N1, 100 µM, 24 h. The format is cell-based, Human. Put shortly: (§1)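 U-87 MG cells were grown in MEM with L-glutamine, and 1321N1 cells in DMEM with L-glutamine plus 2 mM sodium pyruvate. Both media had 10% FBS, penicillin/streptomycin and amphotericin B, at 37 °C and 5% CO2. Cells were seeded at 1 × 10^5 per well, grown 48 h, then exposed 24 h to 100 µM test compound, 0.1% DMSO or 100 µM temozolomide. Cells were trypsinised and scored by trypan blue. Biological and technical repeats were run.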

The next data set relates to U-87 MG cells. Description: Cytotoxicity in glioma cells, trypan blue assay. It counts as cell-based, Human. The conditions noted are these: 100 µM, 24 h. A digest of the protocol:
as §1

Data set [5] deals with Syrian Hamster Embryo (SHE) cells. To be noted: 60 µM ref Hahnel et al., 1999; cited from earlier work.

A value given as a limit tells only on which side of the number the result lay.

Take “2-(2-(2,4-dioxopentan-3-ylidene)hydrazinyl)phenylarsonic acid [Compound 12]”: in the data set with HEK293T cells [1], the cytotoxicity is given as at most 30%.
Still for that read-out and setting: to “2-(2-(2-hydroxy-4-nitrophenyl)hydrazono)-2H-indene-1,3-dione [Compound 2]” belongs at most 30%.
Compound “4-hydroxy-5-(2-(2,4,6-trioxo-tetrahydro-pyrimidin-5(6H) ylidene)hydrazinyl)benzene-1,3-disulfonic acid [Compound 6]” came in with a cytotoxicity in the data set with HEK293T cells [1] of 36%. In the data set with HEK293T cells [2], the “cytotoxicity at higher concentrations” value is on record as “did not elicit significant cytotoxicity” and half-maximal inhibition (IC50) required 77.08 ± 0.5 mM. The “cell death compared to the other compounds” value with HEK293T cells [3] is on record as “less cell death”.
“5-(2-(2,4-dioxopentan-3-ylidene)hydrazinyl)-2,3-dihydrophthalazine-1,4-dione [Compound 13]” gave a cytotoxicity in the data set with HEK293T cells [1] of at most 30%.
Same read-out and setting: to “5-(2-(2-hydroxy-4-nitrophenyl)hydrazono)pyrimidine-2,4,6(1H,3H,5H)-trione [Compound 7]” belongs at most 30%.
Compound “5-(2-(2-hydroxyphenyl) hydrazono)pyrimidine-2,4,6(1H,3H,5H)-trione [Compound 5]” showed a cytotoxicity in the data set on HEK293T cells [1] of 46%. For the same compound, the “apoptotic effect (Annexin-V)” value with HEK293T cells [4] (24 h and 48 h) is on record as “more apoptotic effect compared to the other compounds”. Moreover, in the data set with HEK293T cells [2], the cell death was about 80% and the IC50 stood at 50.9 ± 2.5 mM. Moreover, in the data set with 1321N1 cells, the “higher inhibitory effect compared to temozolomide” value stood at 10% and the mortality is given as 20%. For the same compound, in the data set with U-87 MG cells, the “lower inhibitory effect compared to temozolomide” value amounted to 10% and the mortality is on record as 10%. For the same compound, in the data set with HEK293T cells [3] (IC50 of compound, 24 h), the apoptosis entry was “about 40%” and the necrosis entry is reported as “about 20%”. Moreover, in the data set with HEK293T cells [3] (IC50 of compound, 48 h), the apoptosis result is reported as “≈ 60%”, the cell death was about 80% and the necrosis result is reported as “about 20%”.
Turning to “5-(2-(4,4-dimethyl-2,6-dioxocyclohexylidene)hydrazinyl)-4-hydroxybenzene-1,3-disulfonic acid [Compound 9]”, in the data set on HEK293T cells [1], the cytotoxicity is recorded as 42%. In the data set with HEK293T cells [2], the “cytotoxicity at higher concentrations” value was “did not elicit significant cytotoxicity”. The “cell death compared to the other compounds” value with HEK293T cells [3] is on record as “less cell death”.
In turn, “5-chloro-2-hydroxy-3-(2-(2,4,6-trioxo-tetrahydropyrimidin-5(6H)-ylidene)hydrazinyl)benzenesulfonic acid [Compound 4]” returned a cytotoxicity with HEK293T cells [1] of at most 30%.
The compound “5-chloro-3-(2-(4,4-dimethyl-2,6-dioxocyclohexylidene)hydrazinyl)-2-hydroxybenzenesulfonic acid [Compound 8]” yielded a cytotoxicity in the data set on HEK293T cells [1] of 45%. In addition, the “level of apoptosis (Annexin-V)” value with HEK293T cells [4] (48 h) was “lower level of apoptosis”. Besides, in the data set with HEK293T cells [2], the cell death is about 80% and the IC50 turned out to be 75.5 ± 2.3 mM. Also, the “apoptosis/necrosis response compared with compound 5” value in the data set on HEK293T cells [3] (IC50, 48 h) is on record as “lower response”.
Regarding `C[C@@H]1Cc2c(Cl)cc(C(=O)N[C@@H](Cc3ccccc3)C(=O)O)c(O)c2C(=O)O1` [Ochratoxin A], the “intracellular calcium increase compared to untreated cells” value in data set [5] is given as 45%.
Consider “(E)-3-(2-(1-ethoxy-1,3-dioxobutan-2-ylidene)hydrazinyl)-2-hydroxy-5-nitrobenzenesulfonic acid [Compound 1]”, for which, in the data set on HEK293T cells [1], the cytotoxicity is recorded as at most 30%.
Take “(Z)-5-chloro-2-hydroxy-3-(2-(4,4,4-trifluoro-1,3-dioxo-1-(thiophen-2-yl)butan-2-ylidene)hydrazinyl)benzenesulfonic acid [Compound 3]”: in the data set with HEK293T cells [1], the cytotoxicity is reported as at most 30%.
